Active and inactive are the calls of the source. The rule behind the calls is not given here.

A short description of series [1]: Cmax in Sprague-Dawley rat at 200 mg/kg, po. To be noted: in vivo. Type of series: ADME, organism-based. More on the design: route oral, dose 200 mg/kg. An outline of the steps: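 Single oral dose of 200 mg/Kg to SD rats (n = 3). Prodrug and released active degrader quantified in plasma over 0–12 h; Cmax, Tmax and AUC0-12 derived by non-compartmental model.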

For a further series, the system named is B16-F10. Kind of series: Induction of cell cycle arrest in mouse B16-F10 cells assessed as accumulation at G2 phase at 100 uM incubated for 48 hrs by propidium iodide staining based flow cytometry (reference value: 18.22%). The class given is functional.
Series [2] deals with Protein cereblon/Cyclin-dependent kinase 2 (Mus musculus) (UniProt P97377+Q8C7D2). Kind of series: Protac activity at CRBN/CDK2 in mouse B16F10 cells assessed as induction of CDK2 protein degradation at 100 nM for 6 hrsin presence of methyl 6-(7-cyclopentyl-6-(dimethylcarbamoyl)-7H-pyrrolo[2,3-d]pyrimidin-2-ylamino)nicotinate by Western blot analysis. Conditions: B16-F10, time 6.0 hrs. Type of series: cell-based. The gist of the method:
(§1)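 B16F10 cells pre-treated 2 h with DMSO, pomalidomide (10 μM), MG132 (20 μM) or a parent CDK ligand, then exposed to 100 nM degrader for 6 h. CDK2/4/6 protein levels read by western blot.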

Series [3] can be described thus: Cmax in Sprague-Dawley rat at 10 mg/kg, iv. Conditions: in vivo. More on the design: route intravenous, dose 10 mg/kg. The class given is ADME, organism-based.
In series [4] the target is Protein cereblon/Cyclin-dependent kinase 6 (Mus musculus) (UniProt Q8C7D2+Q64261). As to the kind of experiment: Protac activity at CRBN/CDK6 in mouse B16F10 cells assessed as induction of CDK6 protein degradation at 100 nM for 6 hrsin presence of Pomalidomide by Western blot analysis. Conditions: B16-F10, time 6.0 hrs. Type of series: cell-based. The gist of the method: as §1
Background: In western blotting, separated proteins are transferred to a membrane and probed.

Sequence of Protein cereblon/Cyclin-dependent kinase 6 (Mus musculus) (Q64261 whole entry, looked up): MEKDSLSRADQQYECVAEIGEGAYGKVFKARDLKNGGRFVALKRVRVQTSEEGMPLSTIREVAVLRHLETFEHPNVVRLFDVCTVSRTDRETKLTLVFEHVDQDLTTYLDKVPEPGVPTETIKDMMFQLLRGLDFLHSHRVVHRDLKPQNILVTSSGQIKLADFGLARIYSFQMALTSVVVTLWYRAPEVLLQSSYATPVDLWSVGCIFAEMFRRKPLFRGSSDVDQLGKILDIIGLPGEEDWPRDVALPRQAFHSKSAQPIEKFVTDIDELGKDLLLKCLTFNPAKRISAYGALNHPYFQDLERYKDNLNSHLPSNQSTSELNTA
Sequence of Protein cereblon/Cyclin-dependent kinase 6 (Mus musculus) (Q8C7D2 whole entry, looked up): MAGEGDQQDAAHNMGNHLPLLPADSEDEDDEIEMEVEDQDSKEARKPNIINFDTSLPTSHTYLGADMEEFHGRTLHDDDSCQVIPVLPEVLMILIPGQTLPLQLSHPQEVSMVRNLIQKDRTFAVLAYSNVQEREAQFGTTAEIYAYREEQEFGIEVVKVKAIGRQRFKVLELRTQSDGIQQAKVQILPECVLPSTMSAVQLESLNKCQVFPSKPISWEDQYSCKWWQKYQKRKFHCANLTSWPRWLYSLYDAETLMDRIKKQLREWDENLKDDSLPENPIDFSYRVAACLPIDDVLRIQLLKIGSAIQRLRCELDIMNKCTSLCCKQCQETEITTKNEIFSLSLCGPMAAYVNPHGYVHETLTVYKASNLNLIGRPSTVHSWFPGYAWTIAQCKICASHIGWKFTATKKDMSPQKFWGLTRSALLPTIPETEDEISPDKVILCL
Sequence of Protein cereblon/Cyclin-dependent kinase 2 (Mus musculus) (Q8C7D2 whole entry, looked up, other chains not shown): as the sequence (Q8C7D2 whole entry, looked up) above

As a reminder, the Cmax is the highest concentration seen after dosing. With `CN(C)C(=O)c1cc2cnc(Nc3ccc(C(=O)NCCCCCCNc4cccc5c4C(=O)N(C4CCC(=O)NC4=O)C5=O)cc3)nc2n1C1CCCC1` (stereo not given), the highest concentration (Cmax) was 692 µg/mL in series [1] and 59.9 µg/mL in series [3]. Moreover, in the series on B16-F10, the Activity is 30.56%. For the same molecule, the outcome in series [2] and in series [4] was inactive.

Source of the values: ChEMBL document CHEMBL4732105, “First orally bioavailable prodrug of proteolysis targeting chimera (PROTAC) degrades cyclin-dependent kinases 2/4/6 in vivo” (Eur J Med Chem, 2021).
